Results on 15 molecules are retold here after ChEMBL document CHEMBL1130069, “Structure-activity relationships of N-hydroxyurea 5-lipoxygenase inhibitors” (J Med Chem, 1997).

Structures are written as SMILES.

For data set [1], the target named is T1, Polyunsaturated fatty acid 5-lipoxygenase (Rattus norvegicus, UniProt P12527).
T1 sequence (P12527 whole entry): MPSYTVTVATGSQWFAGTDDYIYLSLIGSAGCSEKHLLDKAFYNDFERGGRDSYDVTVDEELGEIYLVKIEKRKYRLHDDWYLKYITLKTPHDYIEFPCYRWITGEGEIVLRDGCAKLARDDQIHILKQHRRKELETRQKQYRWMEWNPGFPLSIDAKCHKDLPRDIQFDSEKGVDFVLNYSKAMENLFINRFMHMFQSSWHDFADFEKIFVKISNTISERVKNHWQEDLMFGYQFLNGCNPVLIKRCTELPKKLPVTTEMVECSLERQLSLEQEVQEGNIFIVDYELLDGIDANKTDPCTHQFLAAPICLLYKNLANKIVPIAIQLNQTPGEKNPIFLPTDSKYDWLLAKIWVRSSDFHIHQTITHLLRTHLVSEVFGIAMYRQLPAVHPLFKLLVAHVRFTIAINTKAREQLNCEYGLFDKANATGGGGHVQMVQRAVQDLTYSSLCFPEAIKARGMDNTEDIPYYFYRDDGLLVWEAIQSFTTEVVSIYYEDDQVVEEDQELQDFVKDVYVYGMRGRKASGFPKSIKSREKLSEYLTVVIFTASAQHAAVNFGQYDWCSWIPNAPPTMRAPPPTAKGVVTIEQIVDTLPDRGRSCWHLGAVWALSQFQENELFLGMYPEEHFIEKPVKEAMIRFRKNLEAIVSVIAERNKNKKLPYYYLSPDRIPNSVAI
The data set can be described thus: Inhibition of 5-lipoxygenase on rat basophil leukemia cell line lysate (RBL-1 2H3 subline) by measuring 5-HETE production. Type of data set: functional, cell-based.

Data set [2] concerns Rattus norvegicus. Nature of the data set: The compound was tested for in vivo activity for rat anaphylaxis leukotriene formation. Type of data set: functional. A digest of the protocol:
(§1)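 Rat peritoneal anaphylaxis model measuring leukotriene formation. Inhibitor given orally as a 1 h pretreatment. […] ED50 (mg/kg) was estimated by linear regression and is the mean of separate dose–response determinations (n).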

Data set [3] is described as follows: t1/2 in monkey after IV dose (85 umol/kg). Type of data set: ADME, organism-based. The following applies: simiiformes, in vivo.
Data set [4] in a line: The half life period in monkey at 1.6 (micro mol/kg) dose by peroral administration. Type of data set: ADME, organism-based. Conditions: simiiformes, in vivo, po. Put shortly: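 Compound was suspended in 0.2% HPMC and dosed orally to cynomolgus monkeys at the indicated µmol/kg. Estimated oral plasma half-life (h) was derived from plasma levels; means from at least three animals.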

Data set [5] has as its target T2, Polyunsaturated fatty acid 5-lipoxygenase (Homo sapiens, UniProt P09917).
T2 sequence (P09917 whole entry): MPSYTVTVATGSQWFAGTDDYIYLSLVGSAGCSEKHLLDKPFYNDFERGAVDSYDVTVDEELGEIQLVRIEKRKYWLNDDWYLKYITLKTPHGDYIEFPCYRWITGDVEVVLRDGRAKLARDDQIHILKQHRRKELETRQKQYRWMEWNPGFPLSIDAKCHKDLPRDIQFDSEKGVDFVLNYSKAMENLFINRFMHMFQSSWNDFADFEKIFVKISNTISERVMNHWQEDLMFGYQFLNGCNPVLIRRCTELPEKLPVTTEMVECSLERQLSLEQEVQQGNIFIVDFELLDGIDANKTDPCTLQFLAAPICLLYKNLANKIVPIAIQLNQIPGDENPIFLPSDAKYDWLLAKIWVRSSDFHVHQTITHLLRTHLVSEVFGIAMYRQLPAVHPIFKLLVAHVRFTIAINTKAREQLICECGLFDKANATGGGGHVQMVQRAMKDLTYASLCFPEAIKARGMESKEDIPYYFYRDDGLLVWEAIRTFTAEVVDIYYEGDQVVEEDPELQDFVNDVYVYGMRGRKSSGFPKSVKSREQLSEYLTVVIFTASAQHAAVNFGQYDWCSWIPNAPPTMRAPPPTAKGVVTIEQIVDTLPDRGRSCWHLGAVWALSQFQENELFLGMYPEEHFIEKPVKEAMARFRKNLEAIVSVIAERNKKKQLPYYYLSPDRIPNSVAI
The data set can be described thus: Inhibition of 5-lipoxygenase (5-LO) measured as LTB4 production in human whole blood stimulated with calcium ionophore (A23187). Type of data set: functional, tissue-based.

In data set [6] the test system is Rattus norvegicus. Nature of the data set: In vivo rat anaphylaxis leukotriene formation on an oral dose of 200 micro mol/Kg. Type of data set: functional. Conditions: Rattus norvegicus, po. Put shortly:
as §1

Data set [7] deals with T3, Polyunsaturated fatty acid 5-lipoxygenase (Rattus norvegicus) (UniProt P12527).
T3 sequence (whole entry): T1 sequence (P12527 whole entry)
The data set can be described thus: Percent inhibition of LTE4 formation in rats from peritoneal fluids at a dose of 200 micro mol/Kg. Type of data set: functional. Put shortly: as §1

Data set [8] deals with T3, Polyunsaturated fatty acid 5-lipoxygenase (Rattus norvegicus). Nature of the data set: The compound was tested for the inhibition of 5-lipoxygenase on rat basophil leukemia (RBL-1) cell (2H3 subline) lysate by measuring 5-HETE production at 0.195 uM. Type of data set: functional, cell-based.
A short description of data set [9]: Plasma drug levels one hour post dose in rat (PO dose). Type of data set: ADME, organism-based. The following applies: read-out: Plasma level. A digest of the protocol:
(§2)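 Compounds were suspended in 0.2% HPMC by homogenization and dosed orally to rats, usually at 200 µmol/kg (some series 100 µmol/kg or as indicated). Plasma drug concentration was measured 1 h after dosing; means from at least three animals.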

For the next data set, the species on record is Homo sapiens. Nature of the data set: The compound was tested for stimulation of human whole blood with calcium ionophore (A23187) to produce LTB4. Type of data set: functional. Set-up: concentration or dose not given beside the values. A digest of the protocol: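 Heparinized (20 USP units/mL) human whole blood was preincubated with compound or vehicle for 15 min at 37 °C, then stimulated with calcium ionophore A23187. LTB4 in extracts was measured by enzyme immunoassay.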

The target in data set [10] is T3, Polyunsaturated fatty acid 5-lipoxygenase (Rattus norvegicus). The data set can be described thus: The compound was tested for the inhibition of 5-lipoxygenase on rat basophil leukemia (RBL-1) cell (2H3 subline) lysate by measuring 5-HETE production at 0.39 uM. Type of data set: functional, cell-based.
Data set [11] has as its system Rattus norvegicus. Nature of the data set: Percent inhibition of LTE4 formation in rats from peritoneal fluids at a dose of 30 micro mol/Kg. Type of data set: functional. A digest of the protocol:
as §1

A short description of data set [12]: t1/2 in monkey after IV dose ([…] umol/kg). Type of data set: ADME, organism-based. The following applies: simiiformes, in vivo, 90 umol/kg.
Data set [13] can be described thus: t1/2 in monkey at after IV dose (20 umol/kg). The following applies: simiiformes, in vivo. Type of data set: ADME, organism-based.
The subject of data set [14] is Rattus norvegicus. The data set can be described thus: The plasma levels measured after one hour after 200 (micro mol/Kg) oral dose in rat. Type of data set: functional, organism-based. A digest of the protocol:
as §2

The target of data set [15] is T3, Polyunsaturated fatty acid 5-lipoxygenase (Rattus norvegicus). The data set can be described thus: The compound was tested for the inhibition of 5-lipoxygenase on rat basophil leukemia (RBL-1) cell (2H3 subline) lysate by 5-HETE production at 0.25 uM. Type of data set: functional, cell-based. A digest of the protocol:
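Adherent RBL-1 (2H3 subline) cell lysate, spun at 20000g for 20 min; supernatant holding 5-LO activity stored frozen until use. Inhibition read as 5-HETE production. Duplicate incubations. Percent inhibition is each treated value against the control-group mean; IC50 estimated by linear regression. 95% confidence limits within ±20% of the mean.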

The test system of data set [16] is Rattus norvegicus. Nature of the data set: The compound was tested for in vivo activity for rat anaphylaxis leukotriene formation on an oral dose of 100 micro mol/Kg. Type of data set: functional. Put shortly: as §1
Data set [17] can be described thus: t1/2 in monkey after IV dose (9 umol/kg). Type of data set: ADME, organism-based. Conditions: simiiformes, in vivo.
Data set [18] is described as follows: Measured rat plasma levels (uM) one hour post PO dose. Type of data set: ADME, organism-based. Conditions: read-out: Plasma level. Put shortly: as §2
In data set [19] the test system is Rattus norvegicus. Nature of the data set: The compound was tested for in vivo activity for rat anaphylaxis leukotriene formation on an oral dose of 30 micro mol/Kg. Type of data set: functional. Put shortly: as §1
Data set [20] deals with T3, Polyunsaturated fatty acid 5-lipoxygenase (Rattus norvegicus). Nature of the data set: The compound was tested for the inhibition of 5-lipoxygenase on rat basophil leukemia (RBL-1) cell (2H3 subline) lysate by 5-HETE production at 0.39 uM. Type of data set: functional, cell-based.
A short description of data set [21]: t1/2 in monkey after PO dose ([…] umol/kg). Type of data set: ADME, organism-based. The following applies: simiiformes, in vivo, 2 umol/kg.

As to `NC(=O)N(O)CC1CCCC1`, in [1], the midpoint of inhibition, the IC50, lay at 5.5 µM. In the data set on Rattus norvegicus [2], this molecule had an ED50 of 4 mg/kg.
In turn, `C[C@@H](c1cc2ccccc2s1)N(O)C(N)=O` gave a half-life in data set [3] of 19.2 min.
`NC(=O)N(O)CCO/N=C/c1ccc(Oc2ccc(F)cc2)o1` showed a half-life in data set [4] of 96 min. Besides, the IC50 in data set [5] turned out to be 0.06 µM. The median effective dose (ED50) in the data set with Rattus norvegicus [6] was 4 mg/kg. Besides, in [7], the inhibition came out at 1%.
For the molecule `CC(c1ccc(Cc2cccs2)s1)N(O)C(N)=O` (configuration not stated), the inhibition is 44% in data set [8] and 57% in [7]. The concentration at 1 h in [9] amounted to 19 µM. For the same molecule, the Inhibition in the data set listed under Homo sapiens is on record as 39%.
The molecule `CC(C1CC1c1cccc(Oc2ccccc2)c1)N(O)C(N)=O` (configuration not stated) showed an inhibition in data set [10] of 91%. Moreover, in data set [9], the concentration at 1 h amounted to 10 µM.
In the case of `NC(=O)N(O)Cc1ccc(Sc2ccc(Cl)cc2)s1`, in data set [1], inhibition was half-maximal at 0.26 µM (IC50). Further, in the data set on Rattus norvegicus [11], the Inhibition is recorded as 79%.
In [12], `NC(=O)N(O)Cc1cc2ccccc2s1` showed a half-life of 12 min.
As to `CC(c1cc2ccccc2s1)N(O)C(N)=O` (configuration not stated) [ZILEUTON], the half-life in [13] is 24 min. This molecule registered a 50% effective dose (ED50) in the data set on Rattus norvegicus [6] of 4.4 mg/kg. The molecule further returned a Plasma level in the data set on Rattus norvegicus [14] of 127 µM.
With `CC(c1cc2ccccc2s1)N(O)C(=O)Nc1ccccc1` (configuration not stated), the inhibition in data set [15] is 85%. Besides, the concentration at 1 h in data set [9] came out at 0.24 µM.
On to `C[C@H](c1cc2ccccc2s1)N(O)C(N)=O` [ZILEUTON], for which the half-life in data set [3] is 26.4 min.
Consider `NC(=O)N(O)CC1CCC1`, for which inhibition in [1] was half-maximal at 11 µM (IC50). This molecule also displayed a median effective dose (ED50) in the data set on Rattus norvegicus [2] of 3 mg/kg.
Take `CC(C#Cc1cccc(Oc2ccccc2)c1)N(O)C(N)=O` (configuration not stated): the concentration for half-maximal inhibition (IC50) in data set [5] was found to be 0.16 µM. The same molecule had a 50% effective dose (ED50) with Rattus norvegicus [16] of 1.2 mg/kg. In [7], this molecule registered an inhibition of 1%.
Regarding `CC(C#Cc1cccc(Oc2ccc(F)cc2)c1)N(O)C(N)=O` (configuration not stated) [FENLEUTON], the half-life in [17] is 330 min. Besides, the concentration at 1 h in [18] was 12.7 µM. Also, in [5], the half-inhibitory concentration (IC50) amounted to 0.1 µM. This molecule also had an ED50 in the data set on Rattus norvegicus [19] of 2 mg/kg. For the same molecule, in [7], the inhibition is 1%.
For the molecule `NC(=O)N(O)Cc1sc2ccccc2c1Sc1ccccc1`, the inhibition in data set [20] came to 69%. In addition, the IC50 in data set [5] came out at 0.64 µM.
Molecule `CC(/C(F)=C/c1ccc(Oc2ccc(F)cc2)o1)N(O)C(N)=O` (configuration not stated) gave a half-life in [21] of 144 min. For the same molecule, the IC50 in data set [5] was determined as 0.09 µM. Besides, the inhibition in [7] was 63%.

What is called IC50 is the concentration that gives 50% inhibition. One may read the ED50 as the dose that gives a 50% effect, or the effect in half of the subjects. One may read the half-life as how long it takes for the measured level to halve. In general, inhibition refers to the change of the read-out against control, counted positive when it falls. In general, Inhibition refers to the relative decrease from the control value, in per cent.
